Experimental findings from ChEMBL document CHEMBL5649170, “Sustained microglial depletion with CSF1R inhibitor impairs parenchymal plaque development in an Alzheimer's disease model” (Nat Commun, 2019) are described below.

SMILES strings stand for the structures. Active and inactive are the calls of the source. The rule behind the calls is not given here. Bounds are passed on as bounds.

For data set [1], the system named is Mus musculus. Put plainly: Antialzheimer activity in 5XFAD mouse assessed as reduction in plaque pathology in […] cortex at 600 ppm administered as rodent chow starting from 1.5 months and measured after 5 months by immunolabeling based confocal microscopic analysis. In kind it is functional, organism-based. The note with it: route po, time 3.5 months. The procedure, abridged:
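5xFAD mice received 600 ppm PLX3397 in AIN-76A chow from 1.5 to 5 months of age. Brain sections were stained with Thio-S for dense-core plaques and immunolabeled for IBA1, then examined by confocal microscopy.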

Data set [2] has as its target T1, Macrophage colony-stimulating factor 1 receptor (Mus musculus) (UniProt P09581).
T1 sequence (whole entry): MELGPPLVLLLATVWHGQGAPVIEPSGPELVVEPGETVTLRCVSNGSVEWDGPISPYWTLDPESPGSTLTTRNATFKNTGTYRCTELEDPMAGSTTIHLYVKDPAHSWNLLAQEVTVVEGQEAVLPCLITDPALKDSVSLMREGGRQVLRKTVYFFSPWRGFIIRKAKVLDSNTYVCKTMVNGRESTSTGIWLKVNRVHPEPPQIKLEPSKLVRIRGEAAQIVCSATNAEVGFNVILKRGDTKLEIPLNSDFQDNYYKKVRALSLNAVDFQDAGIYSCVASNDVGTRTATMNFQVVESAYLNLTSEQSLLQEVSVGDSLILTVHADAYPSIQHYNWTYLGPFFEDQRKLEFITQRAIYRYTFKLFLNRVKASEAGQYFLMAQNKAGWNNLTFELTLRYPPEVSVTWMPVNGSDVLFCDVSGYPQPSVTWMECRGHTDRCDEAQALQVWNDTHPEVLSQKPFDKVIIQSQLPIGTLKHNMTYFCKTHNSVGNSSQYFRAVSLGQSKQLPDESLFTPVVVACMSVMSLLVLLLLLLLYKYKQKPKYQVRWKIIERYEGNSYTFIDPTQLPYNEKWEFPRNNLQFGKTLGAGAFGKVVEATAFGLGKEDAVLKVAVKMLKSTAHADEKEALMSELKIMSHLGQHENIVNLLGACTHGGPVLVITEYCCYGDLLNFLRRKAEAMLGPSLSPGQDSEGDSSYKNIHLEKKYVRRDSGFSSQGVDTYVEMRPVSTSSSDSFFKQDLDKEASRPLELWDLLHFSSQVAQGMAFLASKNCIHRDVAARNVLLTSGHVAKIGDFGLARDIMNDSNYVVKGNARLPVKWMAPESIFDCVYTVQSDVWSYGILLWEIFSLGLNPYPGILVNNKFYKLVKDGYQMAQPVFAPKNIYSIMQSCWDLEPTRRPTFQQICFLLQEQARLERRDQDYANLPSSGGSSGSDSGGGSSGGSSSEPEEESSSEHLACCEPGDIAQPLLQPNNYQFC
The experiment in a line: In vivo inhibition of CSF1R in 5XFAD mouse assessed as reduction in plaque pathology in […] cortex at 600 ppm administered as rodent chow starting from 1.5 months and measured after 5 months by immunolabeling based confocal microscopic analysis. The note with it: route po, time 3.5 months.

Another data set has as its target Aurora kinase B (Homo sapiens, UniProt Q96GD4). The experiment in a line: Inhibition of AURKB (unknown origin).
Data set [3] concerns the target Inhibitor of nuclear factor kappa-B kinase subunit alpha (Homo sapiens, UniProt O15111). Put plainly: Inhibition of CHUK (unknown origin).
Data set [4] deals with Casein kinase I isoform gamma-2 (Homo sapiens, UniProt P78368). The experiment in a line: Inhibition of CSNK1G2 (unknown origin).
The target in the next data set is Ephrin type-A receptor 3 (Homo sapiens, UniProt P29320). The experiment in a line: Inhibition of EPHA3 (unknown origin).
The target of data set [5] is Hepatocyte growth factor receptor (Homo sapiens, UniProt P08581). The experiment in a line: Inhibition of MET (unknown origin).
The nature of data set [6]: Cmax in dog at 45 mg/kg, po administered as single dose via gavage. Format: ADME, organism-based, Canis lupus familiaris. The note with it: in vivo.
Data set [7] is described as follows: AUC (0 to 24 hrs) in mouse brain at 300 ppm administered as rodent chow for 14 days. In kind it is ADME, tissue-based. The note with it: route po, time 14 day.
Data set [8] concerns Mus musculus. Put plainly: Antialzheimer activity in wildtype mouse assessed as number of Iba positive cells per FOV in somatosensory cortex at 1200 ppm administered as rodent chow starting from 1.5 months and measured after 4 months (reference value: 304 to 351). In kind it is functional. The note with it: route po, time 2.5 months, 1825 h.
A short description of data set [9]: Toxicity in wildtype mouse assessed as number of platform entry at 1200 ppm administered as rodent chow for 10 to 24 weeks by Morris water maze test (reference value: 0 to 5). The note with it: in vivo, po, time 10-24 weeks.
Data set [10] relates to Mus musculus. The experiment in a line: Antialzheimer activity in 5XFAD mouse assessed as average plaque volume in thalamus at 1200 ppm administered as rodent chow starting from 1.5 months and measured after 7 months by Thio-S staining based confocal microscopic analysis (reference value: 2442.562 to 3332.739 microm3). Format: functional. The note with it: route po, time 5.5 months, 4015 h.

Data set [11] has as its system Mus musculus. The experiment in a line: Antialzheimer activity in 5XFAD mouse assessed as microglial elimination in cortex at 1200 ppm administered as rodent chow for 10 weeks by Thio-S staining based confocal microscopic analysis relative to control. Format: functional. The note with it: route po. The procedure, abridged: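 1.5-month-old 5xFAD mice fed 1200 ppm PLX5622 chow for 10 weeks; free-floating sections stained with Thio-S and immunolabeled for IBA1 (5% normal serum/0.2% Triton X-100 block, 60 min); confocal imaging of cortex and thalamus to assess remaining microglia.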

The subject of data set [12] is Mus musculus. Put plainly: Antialzheimer activity in 5XFAD mouse assessed as percent change in claudin-5 intensity of thalamus at 1200 ppm administered as rodent chow starting from 1.5 months and measured after 4 months by immunolabeling analysis relative to control. Format: functional. The note with it: route po, time 2.5 months, 1825 h.
Data set [13] concerns Mus musculus. The experiment in a line: Effect on APP processing pathway in 5XFAD mouse assessed as C-terminal PS1 protein signal intensity in cortex at 1200 ppm administered as rodent starting from 1.5 months and measured after 7 months (reference value: 42.868 to 145.444 %). Format: functional. The note with it: route po, time 5.5 months, 4015 h.
Data set [14] has as its system Mus musculus. Put plainly: Antialzheimer activity in 5XFAD mouse assessed as ApoE immunoreactivity by measuring APP volume per number of Thio-S positive deposits at 1200 ppm administered as rodent chow starting from 1.5 months and measured after 7 months by immunolabeling based confocal microscopic analysis (reference value: 6.415 to 29.760 microm3). In kind it is functional. The note with it: route po, time 5.5 months, 4015 h.

A short description of data set [15]: Effect on Siglech gene expression in 5XFAD mouse thalamus at 1200 ppm administered as rodent chow starting from 1.5 months and measured after 7 months by RNA-Seq analysis (reference value: 4.466 to 6.336 RPKM). Format: functional. The note with it: route po, time 5.5 months, 4015 h.
Data set [16] can be described thus: Effect on Ctsd gene expression in wild type mouse hippocampus at 1200 ppm administered as rodent chow starting from 1.5 months and measured after 7 months by RNA-Seq analysis (reference value: 111.753 to 176.402 RPKM). Format: functional. The note with it: route po, time 5.5 months, 4015 h.
A short description of data set [17]: Effect on Ctsd gene expression in 5XFAD mouse hippocampus at 1200 ppm administered as rodent chow starting from 1.5 months and measured after 7 months by RNA-Seq analysis (reference value: 230.675 to 384.375 RPKM). In kind it is functional. The note with it: route po, time 5.5 months, 4015 h.
The nature of data set [18]: Prevention of Zfp286 gene downregulation in 5XFAD mouse hippocampus assessed as percent change in Reads Per kilo base per Million mapped reads at 1200 ppm administered as rodent chow starting from 1.5 months and measured after 7 months by RNA-Seq analysis (reference value: 71.833 to 84.581 %). Format: functional. The note with it: route po, time 5.5 months, 4015 h.

Sequence of Aurora kinase B (Q96GD4 whole entry): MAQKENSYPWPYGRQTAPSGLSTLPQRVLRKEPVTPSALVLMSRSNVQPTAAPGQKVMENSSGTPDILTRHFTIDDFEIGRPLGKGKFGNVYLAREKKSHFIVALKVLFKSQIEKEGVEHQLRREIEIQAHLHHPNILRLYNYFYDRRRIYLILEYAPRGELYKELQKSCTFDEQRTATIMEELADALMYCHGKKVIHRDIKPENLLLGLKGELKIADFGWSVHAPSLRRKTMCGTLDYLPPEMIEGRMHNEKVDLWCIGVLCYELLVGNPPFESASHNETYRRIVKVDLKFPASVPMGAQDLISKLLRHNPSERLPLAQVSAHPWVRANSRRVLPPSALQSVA
Sequence of Hepatocyte growth factor receptor (P08581 whole entry): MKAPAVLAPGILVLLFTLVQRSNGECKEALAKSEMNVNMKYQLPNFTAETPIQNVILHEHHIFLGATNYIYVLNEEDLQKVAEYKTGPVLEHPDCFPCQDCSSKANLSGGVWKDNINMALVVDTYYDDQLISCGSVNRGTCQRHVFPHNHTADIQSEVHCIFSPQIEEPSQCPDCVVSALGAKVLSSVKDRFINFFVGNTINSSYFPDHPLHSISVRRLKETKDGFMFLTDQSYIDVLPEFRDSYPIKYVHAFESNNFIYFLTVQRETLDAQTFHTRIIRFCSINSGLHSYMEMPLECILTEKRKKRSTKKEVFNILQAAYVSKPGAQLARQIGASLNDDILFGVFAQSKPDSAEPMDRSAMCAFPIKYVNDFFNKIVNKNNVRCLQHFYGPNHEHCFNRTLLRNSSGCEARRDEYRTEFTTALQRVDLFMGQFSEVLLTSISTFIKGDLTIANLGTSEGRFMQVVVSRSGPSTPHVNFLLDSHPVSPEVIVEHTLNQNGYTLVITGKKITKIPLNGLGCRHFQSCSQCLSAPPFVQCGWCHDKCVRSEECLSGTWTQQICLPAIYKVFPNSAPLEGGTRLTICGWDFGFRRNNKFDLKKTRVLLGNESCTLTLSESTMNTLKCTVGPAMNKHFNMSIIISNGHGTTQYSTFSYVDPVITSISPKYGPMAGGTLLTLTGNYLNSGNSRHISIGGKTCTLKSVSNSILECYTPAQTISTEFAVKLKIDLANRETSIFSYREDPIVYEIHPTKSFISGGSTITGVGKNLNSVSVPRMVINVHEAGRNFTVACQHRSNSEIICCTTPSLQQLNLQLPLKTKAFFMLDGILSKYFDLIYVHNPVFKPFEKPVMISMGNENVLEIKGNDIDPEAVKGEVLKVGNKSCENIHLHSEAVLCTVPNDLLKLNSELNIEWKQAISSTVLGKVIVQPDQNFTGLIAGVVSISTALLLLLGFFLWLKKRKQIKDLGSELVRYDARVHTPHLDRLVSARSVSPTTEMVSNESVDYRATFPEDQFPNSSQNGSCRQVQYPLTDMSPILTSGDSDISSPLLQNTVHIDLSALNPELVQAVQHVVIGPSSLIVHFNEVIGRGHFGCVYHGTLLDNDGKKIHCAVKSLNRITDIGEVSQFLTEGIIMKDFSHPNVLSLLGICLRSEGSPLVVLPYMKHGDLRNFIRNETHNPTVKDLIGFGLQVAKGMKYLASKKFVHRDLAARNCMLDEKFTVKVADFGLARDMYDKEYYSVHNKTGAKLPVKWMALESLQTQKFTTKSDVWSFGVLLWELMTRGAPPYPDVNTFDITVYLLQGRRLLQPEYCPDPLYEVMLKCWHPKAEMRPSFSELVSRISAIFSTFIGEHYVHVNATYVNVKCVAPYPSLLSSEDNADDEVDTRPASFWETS
Sequence of Inhibitor of nuclear factor kappa-B kinase subunit alpha (O15111 whole entry, canonical isoform): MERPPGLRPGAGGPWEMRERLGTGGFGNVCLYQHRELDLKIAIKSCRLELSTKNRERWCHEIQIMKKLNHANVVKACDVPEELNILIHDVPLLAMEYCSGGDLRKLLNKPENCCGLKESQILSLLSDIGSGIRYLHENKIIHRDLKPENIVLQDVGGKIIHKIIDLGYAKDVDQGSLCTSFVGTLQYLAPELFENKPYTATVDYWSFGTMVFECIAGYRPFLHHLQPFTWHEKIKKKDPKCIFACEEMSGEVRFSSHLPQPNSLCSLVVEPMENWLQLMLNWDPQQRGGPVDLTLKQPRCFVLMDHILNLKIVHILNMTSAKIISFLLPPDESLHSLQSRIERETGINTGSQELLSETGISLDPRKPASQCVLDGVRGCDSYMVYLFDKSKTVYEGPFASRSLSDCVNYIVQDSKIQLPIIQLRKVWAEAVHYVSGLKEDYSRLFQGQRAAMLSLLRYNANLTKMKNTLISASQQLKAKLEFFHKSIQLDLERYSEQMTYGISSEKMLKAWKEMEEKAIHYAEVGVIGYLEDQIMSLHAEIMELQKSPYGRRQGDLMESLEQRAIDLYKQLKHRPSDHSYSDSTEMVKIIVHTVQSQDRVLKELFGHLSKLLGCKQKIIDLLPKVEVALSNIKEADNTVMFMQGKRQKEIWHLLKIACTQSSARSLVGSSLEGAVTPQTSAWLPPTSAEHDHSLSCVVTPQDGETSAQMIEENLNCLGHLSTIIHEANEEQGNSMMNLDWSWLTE
Sequence of Ephrin type-A receptor 3 (P29320 whole entry): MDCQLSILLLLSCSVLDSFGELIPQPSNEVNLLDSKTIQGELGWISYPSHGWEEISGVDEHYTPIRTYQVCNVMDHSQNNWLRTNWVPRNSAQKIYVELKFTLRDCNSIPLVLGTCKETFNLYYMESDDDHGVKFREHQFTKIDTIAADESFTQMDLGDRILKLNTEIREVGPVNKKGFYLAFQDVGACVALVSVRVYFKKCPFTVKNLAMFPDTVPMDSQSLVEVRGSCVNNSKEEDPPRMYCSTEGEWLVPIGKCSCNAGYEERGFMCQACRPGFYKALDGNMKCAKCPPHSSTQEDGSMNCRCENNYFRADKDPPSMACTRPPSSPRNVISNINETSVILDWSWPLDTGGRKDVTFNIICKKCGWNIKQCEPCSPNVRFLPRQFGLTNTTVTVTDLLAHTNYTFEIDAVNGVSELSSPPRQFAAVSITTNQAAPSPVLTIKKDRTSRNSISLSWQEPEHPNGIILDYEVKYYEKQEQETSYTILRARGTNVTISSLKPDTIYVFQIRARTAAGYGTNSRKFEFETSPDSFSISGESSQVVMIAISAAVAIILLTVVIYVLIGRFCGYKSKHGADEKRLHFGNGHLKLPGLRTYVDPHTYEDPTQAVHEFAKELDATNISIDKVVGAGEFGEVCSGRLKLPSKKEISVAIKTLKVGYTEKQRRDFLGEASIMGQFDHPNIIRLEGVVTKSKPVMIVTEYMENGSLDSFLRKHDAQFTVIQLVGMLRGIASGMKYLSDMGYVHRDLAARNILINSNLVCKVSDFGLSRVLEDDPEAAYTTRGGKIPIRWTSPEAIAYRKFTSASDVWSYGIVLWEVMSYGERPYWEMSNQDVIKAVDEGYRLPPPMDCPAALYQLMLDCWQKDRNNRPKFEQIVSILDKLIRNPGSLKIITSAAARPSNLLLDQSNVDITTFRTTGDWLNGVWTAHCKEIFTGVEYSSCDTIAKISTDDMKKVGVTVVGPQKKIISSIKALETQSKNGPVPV
Sequence of Casein kinase I isoform gamma-2 (P78368 whole entry, canonical isoform): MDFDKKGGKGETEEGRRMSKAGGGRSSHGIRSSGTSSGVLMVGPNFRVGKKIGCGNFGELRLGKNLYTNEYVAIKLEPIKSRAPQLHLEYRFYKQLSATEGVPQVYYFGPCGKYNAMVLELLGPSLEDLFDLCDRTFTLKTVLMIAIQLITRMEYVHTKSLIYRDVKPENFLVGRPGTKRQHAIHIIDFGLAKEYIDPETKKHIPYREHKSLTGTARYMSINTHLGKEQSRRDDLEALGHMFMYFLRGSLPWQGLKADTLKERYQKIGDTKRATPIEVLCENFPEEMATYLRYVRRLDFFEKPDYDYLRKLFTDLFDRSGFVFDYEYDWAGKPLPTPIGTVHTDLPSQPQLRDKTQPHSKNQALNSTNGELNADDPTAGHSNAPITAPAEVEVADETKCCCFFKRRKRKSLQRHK

Take `FC(F)(F)c1ccc(CNc2ccc(Cc3c[nH]c4ncc(Cl)cc34)cn2)cn1` [PEXIDARTINIB]: the outcome in the data set on Mus musculus [1] was Active. In [2], the inhibition result was “Active”.

For `COc1ncc(F)cc1CNc1ccc(Cc2c[nH]c3ncc(C)cc23)c(F)n1` [PLX-5622], the 50% inhibitory concentration (IC50) (against Aurora kinase B; in data set [3]; in data set [4]; against Ephrin type-A receptor 3; in data set [5]) was above 1000 nM throughout. For the same compound, the peak level in data set [6] (Cmax) was 3630 ng/mL. Besides, in [7], the AUC at 336 h is 23100 ng·h/mL. Moreover, the Activity in the data set with Mus musculus [8] was 0; in data set [9], 1; in the data set with Mus musculus [10], 1488.396 um3; with Mus musculus [11] it was above 99%; in the data set with Mus musculus [12] it was 7.551%; in the data set on Mus musculus [13], 12.015%. In addition, the Activity in the data set on Mus musculus [14] was determined as 10.459 um3; in data set [15], 0 RPKM; in data set [16], 89.626 RPKM; in data set [17], 132.829 RPKM; in data set [18], 91.857%.

What is called IC50 is the concentration at which inhibition is half-maximal. A low value points to inhibition by little substance. One may read the Cmax as the highest concentration seen after dosing. A word on the AUC: it is the area under the concentration-time curve, a measure of exposure. Lower therefore signals low exposure.
